ChEMBL document CHEMBL6127074, “Isolation and Characterization of the Cyanobacterial Macrolide Glycoside Moorenaside, an Anti-Inflammatory Analogue of Aurisides Targeting the Keap1/Nrf2 Pathway” (J Nat Prod, 2024)
Active and inactive are the calls of the source. The rule behind the calls is not given here.

Legend:
[1] = system: LoVo; assay: Antiproliferative activity against human LoVo cells; format: functional, cell-based
[2] = system: KB; assay: Antiproliferative activity against human KB cells; format: functional, cell-based
[3] = system: HEK293; assay: Cytotoxicity against HEK293 ARE-luc cells at 1 to 32 uM incubated for 24 hrs by MTT assay; format: toxicity, cell-based; conditions: human, hek293, 24 h, dose 1-32 µM
Method in brief: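 HEK293 ARE-luc cells seeded 10,000/well and left overnight, then treated with half-log dilutions from 32 μM, tBHQ 10 μM, or 0.5% DMSO for 24 h. Viability was read by MTT; mean ± SD, n = 3.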

[4] = system: RAW264.7; assay: Anti-inflammatory activity in LPS induced mouse RAW264.7 cells assessed as fold increase in Nqo1 transcript level at 32 uM preincubated for 1 hr followed by LPS stimulation and measured after 12 hrs by TaqMan analysis; format: functional; conditions: time 13 hrs
Method in brief: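 RAW264.7 cells seeded 175,000/well, given fresh medium, pretreated 1 h with half-log dilutions from 32 μM (0.5% DMSO vehicle), then stimulated with LPS 1 μg/mL for 12 h. Unstimulated wells were run alongside. RNA was extracted and reverse transcribed with oligo(dT), then measured by TaqMan qPCR for Nqo1 and iNos with actin as the endogenous control. Mean ± SD, n = 3, two-tailed unpaired t-test against DMSO + LPS.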

[5] = system: RAW264.7; assay: Cytotoxicity against mouse RAW264.7 cells at 32 uM incubated for 24 hrs by MTT assay; format: toxicity, cell-based; conditions: raw264.7, 24 h
Method in brief: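 RAW264.7 cells seeded 20,000/well and treated for 24 h with half-log dilutions from 32 μM together with LPS 1 μg/mL (0.5% DMSO vehicle). Viability was read by MTT in parallel with the NO assay; mean ± SD, n = 3.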

[6] = system: HEK293; assay: Activation of Nrf2-ARE pathway in HEK293 cells transfected with firefly luciferase reporter assessed as fold increase in Nrf2 activity at 10 uM incubated for 24 hrs by ARE luciferase reporter gene based microplate reader assay; format: cell-based; conditions: Homo sapiens, filed as activator
Method in brief: (§1)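 HEK293 cells stably carrying an ARE-driven firefly luciferase reporter, grown in DMEM with 10% FBS at 37 °C and 5% CO2, seeded 10,000/well and left overnight. Half-log serial dilutions from 32 μM were added, with tBHQ (10 μM) as positive control and 0.5% DMSO as vehicle. Luminescence was read with BriteLite reagent after 24 h and expressed as fold activity; n = 3.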

[7] = system: HCT-116; assay: Antiproliferative activity against human HCT-116 cells assessed as cell viability at 32 uM incubated for 48 hrs by MTT assay; conditions: HCT-116, 48 h
[8] = system: RAW264.7; assay: Anti-inflammatory activity in LPS induced mouse RAW264.7 cells assessed as reduction in NO production at 32 uM preincubated for 1 hr followed by LPS stimulation and measured after 24 hrs by Griess reagent based plate reader assay; format: functional, cell-based; conditions: time 25.0 hrs
Method in brief: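 RAW264.7 cells seeded 20,000/well, pretreated 1 h with half-log dilutions from 32 μM (0.5% DMSO vehicle), then stimulated with LPS 1 μg/mL. Unstimulated controls were included. After 24 h the supernatant was mixed with Griess reagent and absorbance read at 540 nm. NO was calculated from a nitrite standard curve. Mean ± SD, n = 3, t-test against DMSO + LPS.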

[9] = system: HEK293; assay: Activation of Nrf2-ARE pathway in HEK293 cells transfected with firefly luciferase reporter assessed as fold increase in Nrf2 activity at 32 uM incubated for 24 hrs by ARE luciferase reporter gene based microplate reader assay; format: cell-based; conditions: Homo sapiens, filed as activator; method in brief: as §1
[10] = system: Trypanosoma brucei rhodesiense; assay: Antiparasitic activity against Trypanosoma brucei rhodesiense; format: functional, organism-based

## CO[C@@H]1[C@@H](OC)[C@@H](O)[C@H](O[C@H]2C[C@@]3(O)CC(=O)O[C@@](C)(CC/C=C/C=C/Br)C[C@H](O)[C@@H](C)CC[C@H](O3)[C@@H]2C)O[C@H]1C
[1]
  IC50: 15 µM
[2]
  IC50: 4.3 µM

## CO[C@@H]1[C@@H](O)[C@@H](OC)[C@H](O[C@@H]2C[C@H]3O[C@@](O)(C2)[C@H](C)C(=O)O[C@@H](/C=C/C=C/Br)C/C(C)=C/C(=O)C3(C)C)O[C@H]1C
[3]
  Activity: Non-Toxic
[4]
  fold change (FC): 5
[5]
  Activity: Non-Toxic
[6]
  fold change (FC): 2.5
[7]
  viability at 32 µM: 55%
[8]
  Activity: Active
[9]
  fold change (FC): 7.7

## CCCCC/C=C/C=C/[C@H]1OC(=O)C[C@@H]2O[C@H](C[C@H](O)C[C@H](C)C[C@@H](O)C1(C)C)C[C@H](O[C@@H]1OC[C@@H](OC)[C@H](O)[C@H]1O)C2(C)C
[10]
  IC50: 11 µM

## C=CCCC/C=C/C=C/[C@H]1OC(=O)C[C@@H]2O[C@H](C[C@H](O)C[C@H](C)C[C@@H](O)C1(C)C)C[C@H](O[C@@H]1OC[C@@H](OC)[C@H](O)[C@H]1O)C2(C)C
[10]
  IC50: 11 µM
